Experimental findings from ChEMBL document CHEMBL4616650, “Spongian Diterpenoids Derived from the Antarctic Sponge Dendrilla antarctica Are Potent Inhibitors of the Leishmania Parasite” (J Nat Prod, 2020) are described below.

The structures appear in SMILES notation.

One data set has as its system Leishmania donovani. Put plainly: Antileishmanial activity against Leishmania donovani MHOM/SD/75/1246/130 amastigotes infected in mouse J774A.1 cells incubated for 72 hrs by DRAQ5 fluorescent probe based assay. It counts as functional, organism-based. Conditions: MHOM/SD/75/1246/130, J774.A1, 72 h. In short, it runs like this: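 Axenic amastigotes grown at 37 °C in RPMI 1640 pH 5.5 with HEPES, MES, hemin, xanthine, Tween-80, tryptone-peptone, 20% heat-inactivated FBS. 2000 J774A.1 macrophages per well infected at 10:1 parasites:cells, 24 h, 37 °C, 5% CO2; extracellular parasites washed off. Compounds from 10 μg/mL top, 1:2 serial dilutions, 72 h. Fixed 2% paraformaldehyde, DraQ5 5 μM nuclear stain; high-content imaging counts amastigotes per 500 macrophages; IC50 derived.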

Data set [1] in a line: Selectivity index, ratio of cytotoxicity against mouse J774A.1 cells to antileishmanial activity against Leishmania donovani MHOM/SD/75/1246/130 amastigotes infected in mouse J774A.1 cells. As to conditions: read-out: Ratio IC50. It counts as toxicity, cell-based.
The subject of the next data set is J774.A1. Put plainly: Cytotoxicity against mouse J774A.1 cells incubated for 72 hrs by CellTiter 96 AQueous One solution cell proliferation assay. Conditions: J774.A1, 72 h. It counts as cell-based. In short, it runs like this:
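J774A.1 macrophages in RPMI 1640 with 10% heat-inactivated FBS, pH 7.2. Seeded at 50 000 cells per well with six 2-fold dilutions, final 50 to 1.6 μg/mL, 72 h at 37 °C, 5% CO2. MTS reagent added for a further 4 h; absorbance read at 490 nm.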

Take `CC(=O)O[C@@H]1O[C@H]2OC(=O)[C@H](C)C3=C([C@@]4(C)CCCC(C)(C)C4)CC[C@@H]1[C@H]32`: the IC50 in the data set on Leishmania donovani was 3.5 µM; in the data set on J774.A1, more than 133 µM. In data set [1], the selectivity ratio was more than 38.

Take `CCCCCCCCCCCCCCCCOP(=O)([O-])OCC[N+](C)(C)C` [MILTEFOSINE]: the half-inhibitory concentration (IC50) in the data set with Leishmania donovani was 2.9 µM; in the data set on J774.A1, more than 120 µM.

In the case of `CO[C@H]1O[C@@H](OC)c2c1ccc([C@@]1(C)CCCC(C)(C)C1)c2[C@@H](C)C(=O)O` [MEMBRANOLIDE D], the IC50 amounted to 6.6 µM with Leishmania donovani and 95 µM in the data set with J774.A1.

With `CO[C@@H]1O[C@@H](OC)c2c1ccc([C@@]1(C)CCCC(C)(C)C1)c2[C@@H](C)C(=O)O` [MEMBRANOLIDE C], the half-inhibitory concentration (IC50) in the data set on Leishmania donovani is 0.8 µM; in the data set on J774.A1, more than 133 µM. For the same molecule, the selectivity ratio in data set [1] is more than 166.

`CO[C@H]1OC(=O)[C@H](C)c2c([C@@]3(C)CCCC(C)(C)C3)ccc(C=O)c21`: the IC50 was more than 29 µM in the data set with Leishmania donovani and 54.6 µM in the data set on J774.A1.

For the molecule `CO[C@H]1OC(=O)c2ccc([C@@]3(C)CCCC(C)(C)C3)c([C@@H](C)C(=O)O)c21`, the half-maximal inhibitory concentration (IC50) with Leishmania donovani was found to be 26.7 µM; with J774.A1, 42.4 µM.

`CO[C@@H]1O[C@H](OC)c2c1ccc([C@@]1(C)CCCC(C)(C)C1)c2[C@@H](C)C(=O)O`: the IC50 is 6.5 µM with Leishmania donovani and more than 133 µM in the data set with J774.A1.

With `C[C@H]1C(=O)O[C@@H](O)c2c(C=O)ccc([C@@]3(C)CCCC(C)(C)C3)c21`, the half-maximal inhibitory concentration (IC50) in the data set with Leishmania donovani is 1.9 µM; with J774.A1 it was more than 150 µM. Further, in data set [1], the selectivity ratio is more than 100.

For `CC(=O)O[C@@H]1O[C@H]2OCC3=C(C)[C@@H]([C@@]4(C)CCCC(C)(C)C4)CC[C@@H]1[C@H]32`, the figures for the IC50 in the data set on Leishmania donovani and in the data set with J774.A1 were 11.2 µM and 73.4 µM, respectively.

Turning to `COC(=O)[C@H](C)c1c([C@@]2(C)CCCC(C)(C)C2)ccc2c1C(=O)OC2`, the values for the concentration for half-maximal inhibition (IC50) in the data set with Leishmania donovani and in the data set on J774.A1 were 9.7 µM and 76.8 µM, respectively.

For `CO[C@H]1O[C@@H](OC(C)=O)c2ccc([C@@]3(C)CCCC(C)(C)C3)c([C@@H](C)C(=O)O)c21`, the IC50 with Leishmania donovani turned out to be 12 µM; in the data set with J774.A1, 62.9 µM.

For `CC(=O)O[C@@H]1O[C@H]2OC(=O)[C@H](C)C3C([C@@]4(C)CCCC(C)(C)C4)=CC=C1C32` (stereo partly specified), the half-inhibitory concentration (IC50) came out at 3.1 µM in the data set on Leishmania donovani and 12.3 µM in the data set on J774.A1. Also, the selectivity ratio in data set [1] was found to be 4.

Regarding `CO[C@H]1O[C@H](OC)c2c1ccc([C@@]1(C)CCCC(C)(C)C1)c2[C@@H](C)C(=O)O`, the IC50 was 1.4 µM in the data set on Leishmania donovani and more than 133 µM in the data set on J774.A1. In addition, the selectivity ratio in data set [1] is more than 95.
